Source: article PMC4655421 (ACS Chemical Biology, 2015)
Where “and” joins values, the source holds several entries; their conditions need not be identical. Identical values can stand only once. Each block holds one compound with its values, some of them ahead of it.

How the values were obtained:
[1] = molecular target: T1, Rho-MatB (Rhodopseudomonas palustris, UniProt Q6ND88, C106A/K488A/Q457C/R286C); test: Fluorescence of Rho-MatB with various ligands; assay type: binding; settings: in words
T1 sequence (Q6ND88 1-503 C106A/R286C/Q457C/K488A): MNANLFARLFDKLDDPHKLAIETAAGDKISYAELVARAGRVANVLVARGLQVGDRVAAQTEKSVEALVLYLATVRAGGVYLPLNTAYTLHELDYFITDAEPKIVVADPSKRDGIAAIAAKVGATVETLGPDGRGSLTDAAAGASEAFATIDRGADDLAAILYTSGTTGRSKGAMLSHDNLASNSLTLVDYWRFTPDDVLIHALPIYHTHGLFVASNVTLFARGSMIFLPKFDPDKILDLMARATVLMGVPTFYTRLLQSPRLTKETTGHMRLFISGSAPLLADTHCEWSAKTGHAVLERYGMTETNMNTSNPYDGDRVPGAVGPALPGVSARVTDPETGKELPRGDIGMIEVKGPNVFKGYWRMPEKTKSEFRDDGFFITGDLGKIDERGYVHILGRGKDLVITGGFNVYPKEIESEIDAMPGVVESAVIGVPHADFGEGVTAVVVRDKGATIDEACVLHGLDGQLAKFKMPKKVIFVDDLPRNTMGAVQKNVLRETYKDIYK

[2] = molecular target: T1, Rho-MatB; test: ATP titration of Rho-MatB in the presence of other nucleotides; assay type: binding; settings: for fluorescence ratio of ATP titration: 1 μM Rho-MatB titrated with ATP in presence of 100 μM of the named nucleotide
In short: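 ATP was titrated into 1 μM labelled sensor, alone or with 100 μM ADP, dATP, ATPγS or AMP-PNP. Buffer was Hepes pH 7.0 / NaCl / MgCl2 / BSA, with excitation at 553 nm and emission at 571 nm. Dilution-corrected data were fitted to a quadratic binding equation to give the apparent Kd for ATP and the fluorescence ratio.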

[3] = molecular target: T1, Rho-MatB; test: Fluorescence titration of nucleotides to Rho-MatB; assay type: binding
[4] = molecular target: T1, Rho-MatB; test: Stopped-flow association and dissociation kinetics of Rho-MatB and ATP; assay type: binding; settings: 25 °C
In short: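 Stopped-flow fluorescence at 25 °C in Hepes pH 7.0, NaCl, MgCl2, BSA buffer. In one format, a range of sensor concentrations in 10-fold excess over ATP gave single-exponential traces, with at least three traces averaged at 1.3 and 2.5 μM. In the other, 0.25 μM sensor was mixed with excess ATP, giving biphasic traces. kobs (fast phase) was plotted against the excess reactant; linear-regression slope gave association and intercept gave dissociation.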

[5] = molecular target: RpMatB K488A; settings: read-out: Kd for ATP; unlabeled RpMatB K488A; cited from earlier work
[6] = system: ATeam; settings: ATeam biosensor; cited from earlier work
[7] = molecular target: pyruvate kinase (Oryctolagus cuniculus, UniProt P11974); test: Steady-state ATP production by pyruvate kinase monitored by Rho-MatB; assay type: biochemical, rabbit
Chain of pyruvate kinase (P11974 whole entry): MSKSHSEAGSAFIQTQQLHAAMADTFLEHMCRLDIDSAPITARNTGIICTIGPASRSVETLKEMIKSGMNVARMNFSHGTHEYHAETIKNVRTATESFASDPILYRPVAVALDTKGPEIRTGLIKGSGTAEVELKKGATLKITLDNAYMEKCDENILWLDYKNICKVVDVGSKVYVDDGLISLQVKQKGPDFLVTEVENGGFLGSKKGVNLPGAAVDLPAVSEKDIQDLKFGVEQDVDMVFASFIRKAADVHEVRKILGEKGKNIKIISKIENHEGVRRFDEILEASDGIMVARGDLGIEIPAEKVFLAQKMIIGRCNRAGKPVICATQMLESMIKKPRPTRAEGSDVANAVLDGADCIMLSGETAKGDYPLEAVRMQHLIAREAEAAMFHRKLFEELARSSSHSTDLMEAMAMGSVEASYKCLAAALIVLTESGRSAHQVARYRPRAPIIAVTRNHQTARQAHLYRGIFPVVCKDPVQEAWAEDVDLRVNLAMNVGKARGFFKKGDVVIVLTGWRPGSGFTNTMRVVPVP

[8] = 0.25 μM Rho-MatB, ATP in large excess
[9] = Rho-MatB in 10-fold excess over ATP

SMILES: Nc1nc2c(ncn2[C@@H]2O[C@H](COP(=O)(O)OP(=O)(O)OP(=O)(O)O)[C@@H](O)[C@H]2O)c(=O)[nH]1 [GTP]
effect on the fluorescence of Rho-MatB [1]: did not significantly affect the fluorescence

SMILES: Nc1nc2c(ncn2[C@@H]2O[C@H](COP(=O)(O)OP(=O)(O)O)[C@@H](O)[C@H]2O)c(=O)[nH]1 [GDP]
effect on the fluorescence of Rho-MatB [1]: did not significantly affect the fluorescence

SMILES: Nc1ncnc2c1ncn2[C@@H]1O[C@H](COP(=O)(O)OP(=O)(O)NP(=O)(O)O)[C@@H](O)[C@H]1O [AMP-PNP, adenosine 5′-(β,γ-imido)triphosphate]
fluorescence ratio of ATP titration [2]: 2.4

SMILES: Nc1ncnc2c1ncn2[C@@H]1O[C@H](COP(=O)(O)O)[C@@H](O)[C@H]1O [AMP]
effect on the fluorescence of Rho-MatB [1]: did not significantly affect the fluorescence

SMILES: Nc1ncnc2c1ncn2[C@@H]1O[C@H](CO[P@](=O)(O)O[P@](=O)(O)O[P@@](=O)(O)S)[C@@H](O)[C@H]1O [ATPγS, adenosine 5′-(γ-thio)triphosphate]
Kd [3]: 16.2 ± 0.8 µM | fluorescence ratio of ATP titration [2]: 1.9 | increase of apparent Kd for ATP ([2]; fixed concentration of the named nucleotide): ~5 fold

SMILES: Nc1ncnc2c1ncn2[C@@H]1O[C@H](COP(=O)(O)OP(=O)(O)OP(=O)(O)O)[C@@H](O)[C@H]1O [ATP]
higher affinity for ATP than ADP ([3]; Rho-MatB): 67 fold | increase in fluorescence intensity on ATP binding ([3]; excitation 553 nm, emission 575 nm, 1 μM Rho-MatB): 3.7 fold | association rate constant (fast phase) [4, 8]: 1.83 ± 0.02 μM^–1 s^–1 and 1.8 μM^–1 s^–1 | intercept (dissociation rate constant, fast phase) [4, 8]: 8.15 ± 0.17 s^–1 and 8.2 s^–1 | association rate constant [4, 9]: 0.72 μM^–1 s^–1 | intercept (dissociation rate constant) [4, 9]: 8.0 s^–1 and 7.95 ± 0.18 s^–1 | Kd [5]: 0.31 µM | higher affinity for ATP than ADP [6]: 30 fold

SMILES: Nc1ncnc2c1ncn2[C@H]1C[C@H](O)[C@@H](COP(=O)(O)OP(=O)(O)OP(=O)(O)O)O1 [dATP]
fluorescence ratio of ATP titration [2]: 2.3

SMILES: CC(C)(COP(=O)(O)OP(=O)(O)OC[C@H]1O[C@@H](n2cnc3c(N)ncnc32)[C@H](O)[C@@H]1OP(=O)(O)O)[C@@H](O)C(=O)NCCC(=O)NCCS [coenzyme A]
effect on the MgATP-induced fluorescence increase [1]: did not inhibit | effect on the fluorescence of Rho-MatB [1]: no effect

average Vmax ([7]; n = 5): 0.0190 ± 0.0004 μM s^–1
SMILES: C=C(OP(=O)(O)O)C(=O)O [phosphoenolpyruvate]
average specific activity [7]: 0.76 μM s^–1 U^–1 mL and 0.76 ± 0.02 μM s^–1 U^–1 mL

SMILES: Nc1ncnc2c1ncn2[C@@H]1O[C@H](COP(=O)(O)OP(=O)(O)O)[C@@H](O)[C@H]1O [ADP]
fluorescence ratio of ATP titration [2]: 3.0

SMILES: O=C(O)CC(=O)O [malonate]
effect on the MgATP-induced fluorescence increase [1]: did not inhibit | effect on the fluorescence of Rho-MatB [1]: no effect
